Measured values reported in ChEMBL document CHEMBL3861959, “Synthesis and antiproliferative evaluation of novel 2-(4H-1,2,4-triazole-3-ylthio)acetamide derivatives as inducers of apoptosis in cancer cells” (Eur J Med Chem, 2016).
Active and inactive are the calls of the source. No cut-off for these calls is given here.

How the values were obtained:
[1] = Cytotoxicity against human MOLT4 cells assessed as cell growth at 10^-5 M after 48 hrs by SRB assay relative to control; assay type: functional; details: MOLT-4, 48 h, read-out: Activity
In short: (§1)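 NCI single-dose primary screen run under the US NCI protocol. Compounds tested at 10 µM across the 60-cell-line panel, with growth percent reported for each line.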

[2] = Induction of apoptosis in human A549 cells assessed as upregulation of caspase-8 levels at 50 uM using IETD-pNA substrate by ELISA; assay type: functional, cell-based
[3] = Cytotoxicity against human A549 cells assessed as decrease in cell proliferation after 48 hrs by MTT assay; assay type: functional, cell-based; details: A549, 48 h
In short: (§2)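 MTT viability assay in A549, K562 and PC-3 cells. Media carried 10% FBS, 1% L-glutamine and penicillin/streptomycin, at 37 °C in 5% CO2. Cells seeded and left overnight, then exposed to 5–100 µM compound for 48 h. MTT added to 0.5 mg/ml final for 4 h, medium removed, and SDS buffer added. Data given as mean ± SD, analysed by ANOVA/Tukey.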

[4] = Cytotoxicity against human KM12 cells assessed as cell growth at 10^-5 M after 48 hrs by SRB assay relative to control; assay type: functional; details: KM12, 48 h, read-out: Activity; in short: as §1
[5] = Cytotoxicity against mouse NIH/3T3 cells assessed as decrease in cell survival after 48 hrs by MTT assay; assay type: toxicity, NIH3T3
[6] = Cytotoxicity against human HCT116 cells assessed as cell growth at 10^-5 M after 48 hrs by SRB assay relative to control; assay type: functional; details: HCT-116, 48 h, read-out: Activity; in short: as §1
[7] = tested on: A549; assay: Induction of apoptosis in human A549 cells assessed as downregulation of Bcl-2 levels by […]; assay type: functional, cell-based
[8] = tested on: A549; assay: Disruption of mitochondrial membrane potential in human A549 cells after 72 hrs by JC1 staining-based assay; assay type: functional, cell-based
In short: (§3)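 Cells seeded and treated with 10, 20 and 50 µM compound. Cells pelleted at 600 × g, resuspended in JC-1 dye, and incubated at 37 °C in 5% CO2 for 15 min. Green monomers mark disrupted membrane potential; orange aggregates mark intact potential.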

[9] = Cytotoxicity against human HOP92 cells assessed as cell growth at 10^-5 M after 48 hrs by SRB assay relative to control; assay type: functional; details: HOP-92, 48 h, read-out: Activity; in short: as §1
[10] = Induction of apoptosis in human A549 cells assessed as upregulation of caspase-3 levels using DEVD-pNA substrate by ELISA; assay type: functional, cell-based
In short: (§4)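 Supernatant protein measured by Bradford. 200 µg protein incubated with pNA substrate (DEVD-pNA for caspase-3) using a colorimetric kit. Data given as mean ± SD; one-way ANOVA with Tukey test, p < 0.05.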

[11] = tested on: K562; assay: Disruption of mitochondrial membrane potential in human K562 cells after 72 hrs by JC1 staining-based assay; assay type: functional, cell-based; in short: as §3
[12] = (§5) Cytotoxicity against human K562 cells assessed as decrease in cell proliferation after 48 hrs by MTT assay; assay type: functional, cell-based; details: K562, 48 h; in short: as §2
[13] = tested on: K562; assay: as §5; assay type: functional, cell-based; in short: as §2
[14] = Induction of apoptosis in human K562 cells assessed as upregulation of caspase-3 levels using DEVD-pNA substrate after 72 hrs by ELISA; assay type: functional, cell-based; in short: as §4
[15] = tested on: K562; assay: Induction of apoptosis in human K562 cells assessed as downregulation of Bcl-2 levels after 72 hrs by […]; assay type: functional, cell-based
[16] = Induction of apoptosis in human PC3 cells assessed as upregulation of caspase-3 levels using DEVD-pNA substrate by ELISA; assay type: functional, cell-based; details: PC-3; in short: as §4
[17] = tested on: PC-3; assay: Induction of apoptosis in human PC3 cells assessed as downregulation of Bcl-2 levels by […]; assay type: functional, cell-based
[18] = Cytotoxicity against human PC3 cells assessed as decrease in cell proliferation after 48 hrs by MTT assay; assay type: functional, cell-based; details: PC-3, 48 h; in short: as §2
[19] = tested on: PC-3; assay: Disruption of mitochondrial membrane potential in human PC3 cells at 10 to 50 uM after 72 hrs by JC1 staining-based assay; assay type: functional, cell-based; in short: as §3

Row | Structure (SMILES) | growth at 10 µM [1] | Activity [2] | IC50 [3] | growth at 10 µM [4] | IC50 at 48 h [5] | growth at 10 µM [6] | Activity [7] | Activity [8] | growth at 10 µM [9] | Activity [10] | Activity [11] | IC50 [12] | Activity [13] | Activity [14] | Activity [15] | Activity [16] | Activity [17] | IC50 [18] | Activity [19]
1 | Cc1ccc(C(C)C)c(OCc2nnc(SCC(=O)Nc3ccc(Cl)cc3)n2Cc2ccccc2)c1 | 73.7% | Active | 7.9 µM | 76.9% | > 100 µg/mL | 52.9% | Dose-dependent effect | Dose-dependent effect | 78% | Dose-dependent effect | – | – | – | – | – | – | – | – | –
2 | CC(=O)Nc1ccc(OCc2nnc(SCC(=O)Nc3ccc(Br)cc3)n2Cc2ccccc2)cc1 | 64.7% | – | – | 56.4% | > 100 µg/mL | 53.2% | – | – | 70.9% | – | Dose-dependent effect | 7.71 µM | Dose-dependent effect | Dose-dependent effect | Dose-dependent effect | – | – | – | –
3 | Cc1ccc(C(C)C)c(OCc2nnc(SCC(=O)Nc3ccc(S(N)(=O)=O)cc3)n2Cc2ccccc2)c1 | 45.2% | – | – | 54.3% | > 100 µg/mL | 66.1% | – | – | 75.2% | – | – | – | – | – | – | Dose-dependent effect | Dose-dependent effect | 5.96 µM | Active
